Series [1] is described as follows: Induction of chemR23 internalization on pDCs of cynomolgus monkey assessed as internalization rate at 50 mg/kg, po measured after 4 hrs of administration by flow cytometric analysis relative to control. It is filed as functional, Macaca fascicularis. The procedure, abridged:
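Cynomolgus monkeys received 50 mg/kg orally as a suspension in 0.5% methylcellulose. Blood was drawn before dosing and at 2, 4 and 8 h. pDCs (HLA-DR+CD123+) were stained for ChemR23 and read by flow cytometry as GeoMFI. Internalization was expressed as expression at each time relative to pre-dose. Each animal was reported individually.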
For orientation: In flow cytometry, cells or beads pass a laser one at a time.

Series [2] can be described thus: MRT in cynomolgus monkey at 10 mg/kg, po by LC-MS/MS. The class given is ADME, organism-based, Macaca fascicularis. Conditions: in vivo. The method, boiled down: (§1)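 Single-compound oral dosing, 10 mg/kg as a suspension in 0.5% methylcellulose, to fed cynomolgus monkeys. Plasma was deproteinized with ice-cold acetonitrile plus internal standard and quantified by LC/MS/MS from analyte/IS peak-area ratios on a calibration curve. Values are means of three determinations.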

The species entered for series [3] is Macaca fascicularis. As to the kind of experiment: Induction of chemR23 internalization in whole blood of cynomolgus monkey assessed as internalization rate at 100 uM by flow cytometric analysis relative to control. It is filed as tissue-based.
Series [4] can be described thus: Induction of chemR23 internalization on pDCs of cynomolgus monkey assessed as chemR23 expression relative to pre-dose at 50 mg/kg, po measured at 8 hrs of administration by flow cytometric analysis.
A short description of series [5]: Half-life in cynomolgus monkey at 10 mg/kg, po by LC-MS/MS analysis. The class given is ADME, organism-based, Macaca fascicularis. Conditions: in vivo. The method, boiled down: as §1
The nature of series [6]: AUC (0 to infinity) in cynomolgus monkey at 1 mg/kg, po administered as cassette dose by LC-MS/MS analysis. Also noted: time infinity, route oral, dose 1 mg/kg. It is filed as ADME, organism-based, Macaca fascicularis. The settings on record: in vivo. The procedure, abridged:
(§2)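 Cassette oral dosing, 1.0 mg/kg as a suspension in 0.5% methylcellulose, to fed cynomolgus monkeys. Plasma was obtained from blood, deproteinized with ice-cold acetonitrile containing internal standard, and measured by LC/MS/MS against a calibration curve using analyte/IS peak-area ratios. Values are means of three determinations.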

Series [7] in a line: Plasma concentration in cynomolgus monkey at 50 mg/kg, po measured at 2 hrs of administration. It is filed as ADME, organism-based, Macaca fascicularis. The procedure, abridged: (§3)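 Cynomolgus monkeys received 50 mg/kg orally as a suspension in 0.5% methylcellulose. Plasma concentrations were measured at 2, 4 and 8 h post-dose, and each animal was reported individually.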
Series [8] is filed under the species Macaca fascicularis. Briefly: Induction of chemR23 internalization in whole blood of cynomolgus monkey assessed as internalization rate at 30 uM by flow cytometric analysis relative to control. It is filed as tissue-based.
Series [9] is described as follows: Oral bioavailability in cynomolgus monkey at 1 mg/kg and 0.1 mg/kg, iv administered as cassette dose by LC-MS/MS analysis. It is filed as ADME, organism-based, Macaca fascicularis. Conditions: in vivo. The method, boiled down: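 Plasma was deproteinized with ice-cold acetonitrile containing internal standard and quantified by LC/MS/MS against a calibration curve from analyte/IS peak-area ratios. Values are means of three determinations.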

Series [10] can be described thus: Cmax in cynomolgus monkey at 10 mg/kg, po by LC-MS/MS analysis. It is filed as ADME, organism-based, Macaca fascicularis. Also noted: route oral, dose 10 mg/kg. The settings on record: in vivo. The procedure, abridged: as §1
Series [11] can be described thus: Induction of chemR23 internalization on pDCs of cynomolgus monkey assessed as chemR23 expression relative to pre-dose at 50 mg/kg, po measured at 2 hrs of administration by flow cytometric analysis.
Series [12] is described as follows: Fraction unbound in cynomolgus monkey plasma at 1 mg/kg, po administered as cassette dose incubated for 16 to 24 hrs by equilibrium dialysis based LC-MS analysis. The settings on record: in vivo, time 16-24 hrs. The class given is ADME, organism-based, Macaca fascicularis. The procedure, abridged:
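Monkey plasma diluted with PBS and spiked with compound at 1 µM (final DMSO 0.05% v/v) was equilibrium-dialysed against PBS (membrane MWCO 12000–14000) for 16–24 h at 37 °C in a CO2 incubator. Both sides were deproteinized with acetonitrile containing IS and analysed by LC-MS/MS. Undiluted fu,p was calculated from the diluted value using the dilution factor.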

Series [13] in a line: Ratio of fraction unbound in cynomolgus monkey plasma at 10 mg/kg to IC50 of inhibition of chemR23 in human CAL1 cells. The class given is organism-based. Conditions: in vivo.
Series [14] can be described thus: Drug concentration in cynomolgus monkey at 10 mg/kg, po by LC-MS/MS analysis measured upto 8 hrs. The class given is ADME, organism-based, Macaca fascicularis. Conditions: in vivo, read-out: Ct. The method, boiled down: as §1
For another series, the target named is T1, Chemerin-like receptor 1 (Homo sapiens, UniProt Q99788).
T1 sequence (Q99788 whole entry): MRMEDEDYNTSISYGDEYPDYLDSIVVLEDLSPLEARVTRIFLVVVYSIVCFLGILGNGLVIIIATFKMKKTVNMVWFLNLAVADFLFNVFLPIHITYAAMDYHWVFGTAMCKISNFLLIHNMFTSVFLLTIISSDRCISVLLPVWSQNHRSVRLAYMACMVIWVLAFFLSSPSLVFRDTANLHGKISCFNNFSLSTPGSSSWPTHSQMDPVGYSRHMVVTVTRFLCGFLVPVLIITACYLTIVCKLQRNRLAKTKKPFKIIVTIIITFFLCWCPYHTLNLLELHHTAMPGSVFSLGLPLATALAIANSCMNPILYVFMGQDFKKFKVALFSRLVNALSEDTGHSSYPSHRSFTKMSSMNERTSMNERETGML
Briefly: Inhibition of chemR23 in human CAL1 cells assessed as inhibition of chemerin-induced intracellular calcium ion concentration preincubated for 45 mins followed by human chemerin addition by FDSS6000 analysis. It is filed as functional, cell-based.

A short description of series [15]: Induction of chemR23 internalization on pDCs of cynomolgus monkey assessed as chemR23 expression relative to pre-dose at 50 mg/kg, po measured at 4 hrs of administration by flow cytometric analysis.
Series [16] in a line: Half-life in cynomolgus monkey at 1 mg/kg, po administered as cassette dose by LC-MS/MS analysis. The class given is ADME, organism-based, Macaca fascicularis. The settings on record: in vivo. The method, boiled down: as §2
Series [17] can be described thus: Plasma concentration in cynomolgus monkey at 50 mg/kg, po measured at 4 hrs of administration. The class given is ADME, organism-based, Macaca fascicularis. The procedure, abridged: as §3
The nature of series [18]: Plasma concentration in cynomolgus monkey at 50 mg/kg, po measured at 8 hrs of administration. It is filed as ADME, organism-based, Macaca fascicularis. The procedure, abridged: as §3
The nature of series [19]: AUC (0 to infinity) in cynomolgus monkey at 10 mg/kg, po by LC-MS/MS analysis. It is filed as ADME, organism-based, Macaca fascicularis. Also noted: time infinity, route oral, dose 10 mg/kg. Conditions: in vivo. The procedure, abridged:
as §1

Series [20] can be described thus: Cmax in cynomolgus monkey at 1 mg/kg, po administered as cassette dose by LC-MS/MS analysis. It is filed as ADME, organism-based, Macaca fascicularis. Details: route oral, dose 1 mg/kg. Conditions: in vivo. The method, boiled down: as §2

In general, MRT refers to the average time that molecules of a dose stay in the body. A word on the half-life: it is the time in which the quantity being followed falls by half. The AUC(0-inf) is total exposure, with the tail of the curve extrapolated. A word on the bioavailability: it is the share of a dose that reaches the circulation, judged against a reference dose that is usually intravenous. Usually Cmax stands for the maximum level reached in the sampled fluid or tissue. Broadly, the IC50 is the concentration that inhibits the measured activity by half. For the molecule `Cc1ccc(-c2nc(=O)o[nH]2)c(-c2ccc([C@@H](C)N(CC3CC3)c3nc4c(C(=O)O)cccc4o3)cc2)c1`, the values for the Activity (in series [1]; in the series listed under Macaca fascicularis [3]; in the series listed under Macaca fascicularis [8]) were 74%, 82% and 53%, respectively. This molecule returned an MRT in series [2] of 2.9 h. Also, the ChemR23 expression in [4] worked out at 44%; in series [11], 30%; in [15], 10%. The values for the half-life in series [5] and in series [16] were 1 h and 2.8 h, respectively. Also, the AUC(0-inf) in [6] came out at 4830 ng·h/mL; in series [19] it was 22200 ng·h/mL. This molecule returned a concentration at 2 h in series [7] of 178 µM. For the same molecule, the bioavailability in series [9] was 58%. Also, the Cmax in [10] is 6950 ng/mL; in [20], 1490 ng/mL. Also, in [12], the Fu was 0.023 fraction (unitless). Further, the Ratio in [13] is 1. In addition, the concentration at 8 h in series [14] worked out at 206 ng/mL; in series [18], 30.4 µM. The 50% inhibitory concentration (IC50) at Chemerin-like receptor 1 amounted to 3.2 nM. The molecule also yielded a concentration at 4 h in [17] of 204 µM.

The values are drawn from ChEMBL document CHEMBL4725330, “The design, synthesis and evaluation of 2-aminobenzoxazole analogues as potent and orally efficacious ChemR23 inhibitors” (Bioorg Med Chem, 2020).
